By IC50 is commonly meant the concentration that gives 50% inhibition.

This is an account of results in ChEMBL document CHEMBL4819012, “Discovery of novel 2-aryl-3-sulfonamido-pyridines (HoAns) as microtubule polymerization inhibitors with potent antitumor activities” (Eur J Med Chem, 2021).

One series deals with MCF7. As to the kind of experiment: Antiproliferative activity against human MCF7 cells assessed as cell viability at 10 uM measured after 72 hrs by MTS method. The series is classed as functional. The following applies: read-out: Activity. In outline: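 Single-concentration screen at 10 µM for 72 h. Log-phase cells plated at 5×10^3–6×10^3 per well for 24 h before dosing, five replicate wells. Viability measured by MTS: 10% MTS in fresh medium, 30 min or more at 37 °C in dark, absorbance 490 nm.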
(In general: Tetrazolium dyes change colour on reduction, which living cells bring about.)

The test system of series [1] is SW-620. As to the kind of experiment: Antiproliferative activity against human SW-620 cells assessed as inhibition of cell proliferation measured after 24 hrs by crystal violet staining based colony-formation assay. Type of series: functional. The following applies: dose 0.125-1 µM. In outline:
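RKO or SW620 cells plated at 1000 cells/well overnight, exposed to 0.125–1 µM for 24 h, then grown 10 days in fresh medium. Colonies fixed in methanol 15 min, stained with 0.1% crystal violet 30 min, photographed; colonies of more than 50 cells counted.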

Series [2] deals with T1, Tubulin beta (Homo sapiens) (UniProt P68371+Q9H4B7+Q13509+P04350+Q3ZCM7+P07437+Q13885+Q9BVA1+Q9BUF5+A6NNZ2). As to the kind of experiment: Inhibition of N,N'-Ethylenebis(iodoacetamide) binding to beta tubulin in human SW-620 cells preincubated for 2 hrs followed by addition of EBI and measured after 2 hrs by western blot assay. The series is classed as cell-based. The following applies: dose 10-40 µM. In outline:
(§1)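 SW620 cells (5×10^5 per well) pretreated for 2 h with 10, 20 or 40 μM of test agent or DMSO, then given 100 μM EBI for 2 h. Lysed in SDS loading buffer. β-tubulin and β-tubulin–EBI adduct bands resolved by western blot probed with anti-β-tubulin.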

The subject of series [3] is RKO. The experiment in a line: Induction of cell cycle arrest in human RKO cells assessed as accumulation of cells in S phase at 0.5 uM measured after 24 hrs by PI staining based flow cytometry method (reference value: 49.66%). The series is classed as functional. In general terms: In flow cytometry, cells or beads pass a laser one at a time.
Series [4] has as its system RKO. As to the kind of experiment: Induction of cell cycle arrest in human RKO cells assessed as accumulation of cells in G2 phase at 0.5 uM measured after 24 hrs by PI staining based flow cytometry method (reference value: 10.79%). Type of series: functional.
The test system of series [5] is SW-620. As to the kind of experiment: Induction of cell cycle arrest in human SW-620 cells assessed as accumulation of cells in G1 phase at 0.5 uM measured after 24 hrs by PI staining based flow cytometry method (reference value: 40.06%). The series is classed as functional.
In series [6] the test system is SW-620. As to the kind of experiment: Induction of cell cycle arrest in human SW-620 cells assessed as accumulation of cells in S phase at 0.5 uM measured after 24 hrs by PI staining based flow cytometry method (reference value: 46.12%). The series is classed as functional.
In series [7] the test system is PANC-1. As to the kind of experiment: Induction of cell cycle arrest in human PANC-1 cells assessed as accumulation of cells in G1 phase at 0.5 uM measured after 24 hrs by PI staining based flow cytometry method (reference value: 31.35%). The series is classed as functional.
Series [8] deals with PANC-1. As to the kind of experiment: Induction of cell cycle arrest in human PANC-1 cells assessed as accumulation of cells in S phase at 0.5 uM measured after 24 hrs by PI staining based flow cytometry method (reference value: 65%). Type of series: functional.
Series [9] relates to RKO. The experiment in a line: Induction of apoptosis in human RKO cells assessed as viable cells at 0.5 uM measured after 24 hrs by PI/Annexin V staining based flow cytometry assay (reference value: 96.6%). The series is classed as functional. The following applies: read-out: Activity.
For series [10], the system named is RKO. The experiment in a line: Induction of apoptosis in human RKO cells assessed as late apoptotic cells at 0.5 uM measured after 24 hrs by PI/Annexin V staining based flow cytometry assay (reference value: 0.81%). The series is classed as functional.
The test system of series [11] is RKO. The experiment in a line: Induction of apoptosis in human RKO cells assessed as necrotic cells at 0.5 uM measured after 24 hrs by PI/Annexin V staining based flow cytometry assay (reference value: 0.01%). The series is classed as functional.
Series [12] deals with SW-620. The experiment in a line: Induction of apoptosis in human SW-620 cells assessed as viable cells at 0.5 uM measured after 24 hrs by PI/Annexin V staining based flow cytometry assay (reference value: 93.89%). The series is classed as functional. The following applies: read-out: Activity.
In series [13] the test system is SW-620. As to the kind of experiment: Induction of apoptosis in human SW-620 cells assessed as necrotic cells at 0.5 uM measured after 24 hrs by PI/Annexin V staining based flow cytometry assay (reference value: 0.03%). Type of series: functional.
Series [14] relates to SW-620. The experiment in a line: Induction of apoptosis in human SW-620 cells assessed as increase in ROS levels at 0.25 uM measured after 24 hrs by DCFH-DA staining based flow cytometry method relative to control. Type of series: functional. In outline:
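Cells at 5×10^5 per well exposed to 0.25 or 0.5 µM for 24 h, then loaded with 5 µM DCFH-DA in serum-free medium 30 min at 37 °C; washed, harvested, read by flow cytometry (ex 488/em 525 nm). ROS given as ratio of treated to control; at least three experiments.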

Series [15] can be described thus: Toxicity against Athymic nude mouse xenografted with SW-620 cells assessed as toxicity in heart at 25 mg/kg per two days, po measured after 20 days. Type of series: organism-based. To be noted: in vivo, 480 h, time 20 day. In outline: (§2)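 At the end of the 20-day oral SW620 xenograft study (25 mg/kg every 2 days, n = 6), heart, liver, spleen, lung and kidney were fixed in 4% paraformaldehyde and embedded in paraffin. 4 μm sections stained with Mayer hematoxylin 5 min and eosin-phloxine 2 min, then examined by light microscopy.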

A short description of series [16]: Toxicity against Athymic nude mouse xenografted with SW-620 cells assessed as toxicity in liver at 25 mg/kg per two days, po measured after 20 days by H and E staining method. Type of series: organism-based. To be noted: in vivo, 480 h, time 20 day. In outline: as §2
Series [17] can be described thus: Toxicity against Athymic nude mouse xenografted with SW-620 cells assessed as toxicity in kidney at 25 mg/kg per two days, po measured after 20 days by H and E staining method. The series is classed as organism-based. The following applies: in vivo, 480 h, time 20 day. In outline:
as §2

Series [18] in a line: Inhibition of tubulin polymerization assessed as morphology changes from fusiform to roud at 1 uM measured 24 hrs by DAPI staining based immunoflourescence assay relative to ABT-751.
The next series has as its system PLC-PRF-5. As to the kind of experiment: Antiproliferative activity against human PLC-PRF-5 cells assessed as cell viability measured after 72 hrs by MTS method. The following applies: PLC-PRF-5, 72 h. Type of series: functional, cell-based. In outline: (§3)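 Log-phase cells plated at 5×10^3–6×10^3 per well for 24 h, then given graded compound concentrations in fresh medium for 72 h, five replicate wells. Medium replaced with medium containing 10% MTS, 30 min or more at 37 °C in dark; OD 490 nm read. IC50 by nonlinear regression; mean ± SD of at least three experiments.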

The next series relates to A549. As to the kind of experiment: Antiproliferative activity against human A549 cells assessed as cell viability measured after 72 hrs by MTS method. Type of series: functional, cell-based. To be noted: A549, 72 h. Summed up:
as §3

The subject of a further series is NCI-H460. The experiment in a line: Antiproliferative activity against human NCI-H460 cells assessed as cell viability measured after 72 hrs by MTS method. The series is classed as functional, cell-based. To be noted: NCI-H460, 72 h. In outline:
as §3

The target of series [19] is T1, Tubulin beta (Homo sapiens). The experiment in a line: Inhibition of N,N'-Ethylenebis(iodoacetamide) binding to beta tubulin in human SW-620 cells at 20 to 40 uM preincubated for 2 hrs followed by addition of EBI and measured after 2 hrs by western blot assay. Type of series: cell-based. The following applies: dose 20-40 µM. Summed up: as §1
In general terms: In western blotting, separated proteins are transferred to a membrane and probed.

Structures are written as SMILES. The source made the active and inactive calls. The rule behind the calls is not given here.

On to `COc1ccc(S(=O)(=O)Nc2cccnc2-c2ccc(C#N)c(F)c2)cc1`, for which, in the series with MCF7, the viability at 10 µM is greater than 70%. Also, the Activity entry was “Dose-Dependent Effect” with SW-620 [1]; 46.37% in the series on RKO [3]; 16.65% in the series with RKO [4]; 38.03% with SW-620 [5]; 42.53% in the series on SW-620 [6]; 34.22% with PANC-1 [7]. Moreover, the Activity in the series on PANC-1 [8] is listed as 50.11%; in the series with RKO [10] it was 1.04%; in the series with RKO [11], 0.03%; in the series with SW-620 [13] it was 0.06%; in [15], “Non-Toxic”; in series [16] it was “Non-Toxic”. In series [17], the Activity entry is reported as “Non-Toxic”. For the same compound, the inhibition entry in series [2] was “Dose-Dependent Effect”. The viability at 0.5 µM in the series on RKO [9] was 74.5%; in the series on SW-620 [12], 90.2%. In the series on SW-620 [14], the “fold change (FC)” value is given as 1.5. In addition, in series [18], the inhibition entry is “Active”.
`COc1ccc(S(=O)(=O)Nc2cccnc2Nc2ccc(O)cc2)cc1` [ABT-751]: the IC50 stood at 792 nM in the series on PLC-PRF-5, 1380 nM with A549 and 2040 nM in the series on NCI-H460. Besides, in series [19], the inhibition entry is “Dose-Dependent Effect”.
